Source: PMC2677188 (ACS chemical biology, 2009)
“And” between values parts separate entries of the source, which are not always exact repeats. Identical values can stand only once. Like-named read-outs stand apart in the source and are kept apart here.

Columns and labels:
[1] = biological target: rTAAR1 (wild type rat TAAR1) (Rattus norvegicus, UniProt Q923Y9); assay: In vitro cAMP agonist activity assay; format: cell-based
[2] = biological target: T1, mTAAR1 (wild type mouse TAAR1) (Mus musculus, UniProt Q923Y8); assay: In vitro cAMP agonist activity assay, wild type mTAAR1; format: cell-based
T1 sequence (Q923Y8 whole entry): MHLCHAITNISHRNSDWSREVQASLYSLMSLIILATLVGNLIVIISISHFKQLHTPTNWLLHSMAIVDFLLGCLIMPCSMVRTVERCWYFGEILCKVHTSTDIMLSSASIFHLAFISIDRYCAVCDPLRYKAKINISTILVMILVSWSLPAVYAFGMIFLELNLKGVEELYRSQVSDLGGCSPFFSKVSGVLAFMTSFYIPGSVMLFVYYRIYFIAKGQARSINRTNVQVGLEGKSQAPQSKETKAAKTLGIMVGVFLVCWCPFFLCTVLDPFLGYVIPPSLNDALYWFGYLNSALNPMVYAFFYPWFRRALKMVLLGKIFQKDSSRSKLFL

[3] = biological target: rTAAR1(M6.55T) (Rattus norvegicus, UniProt Q923Y9, M268T); assay: cAMP agonist activity assay, rTAAR1; format: cell-based
Sequence of rTAAR1(M6.55T) (Q923Y9 whole entry M268T): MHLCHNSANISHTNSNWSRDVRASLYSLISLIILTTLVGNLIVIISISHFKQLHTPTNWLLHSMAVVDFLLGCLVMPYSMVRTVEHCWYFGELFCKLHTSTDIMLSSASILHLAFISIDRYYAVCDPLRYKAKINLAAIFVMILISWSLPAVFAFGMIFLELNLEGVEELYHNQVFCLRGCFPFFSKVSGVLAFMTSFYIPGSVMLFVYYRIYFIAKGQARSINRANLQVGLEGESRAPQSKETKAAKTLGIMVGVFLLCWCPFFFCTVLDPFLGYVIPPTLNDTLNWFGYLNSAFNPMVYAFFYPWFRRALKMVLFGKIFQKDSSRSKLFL

[4] = biological target: rTAAR1(N7.39Y) (Rattus norvegicus, UniProt Q923Y9, N287Y); assay: cAMP agonist activity assay, rTAAR1; format: cell-based
Sequence of rTAAR1(N7.39Y) (Q923Y9 whole entry N287Y): as the sequence (Q923Y9 whole entry M268T) above, with T268M, N287Y counted along it

[5] = biological target: rTAAR1(M6.55T/N7.39Y) (Rattus norvegicus, UniProt Q923Y9, M268T/N287Y); assay: cAMP agonist activity assay, rTAAR1; format: cell-based
Sequence of rTAAR1(M6.55T/N7.39Y) (Q923Y9 whole entry M268T/N287Y): as the sequence (Q923Y9 whole entry M268T) above, with N287Y counted along it

[6] = biological target: mTAAR1(T6.55M) (Mus musculus, UniProt Q923Y8, T268M); assay: cAMP agonist activity assay, mTAAR1; format: cell-based
Sequence of mTAAR1(T6.55M) (Q923Y8 whole entry T268M): as the sequence (Q923Y8 whole entry) above, with T268M counted along it

[7] = biological target: mTAAR1(Y7.39N) (Mus musculus, UniProt Q923Y8, Y287N); assay: cAMP agonist activity assay, mTAAR1; format: cell-based
Sequence of mTAAR1(Y7.39N) (Q923Y8 whole entry Y287N): as the sequence (Q923Y8 whole entry) above, with Y287N counted along it

[8] = biological target: mTAAR1(T6.55M/Y7.39N) (Mus musculus, UniProt Q923Y8, T268M/Y287N); assay: cAMP agonist activity assay, mTAAR1; format: cell-based
Sequence of mTAAR1(T6.55M/Y7.39N) (Q923Y8 whole entry T268M/Y287N): as the sequence (Q923Y8 whole entry) above, with T268M, Y287N counted along it

[9] = biological target: rTAAR1(A5.42L) (Rattus norvegicus, UniProt Q923Y9, A193L); assay: cAMP agonist activity assay, rTAAR1; format: cell-based; conditions: for decrease in potency versus wild type: rTAAR1(A5.42L)
Sequence of rTAAR1(A5.42L) (Q923Y9 whole entry A193L): as the sequence (Q923Y9 whole entry M268T) above, with A193L, T268M counted along it
Method in brief: (§1)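 Site-directed TAAR1 mutants were stably expressed in HEK293 cells (transfected, selected with G418). cAMP was measured with a HitHunter cAMP XS kit over concentration-response curves. Responses were expressed relative to the reference agonist at 10 μM (set as 100%). EC50 and Emax were obtained by curve fitting, averaged over N independent triplicate experiments, with SEM.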

[10] = biological target: rTAAR1(A5.42I) (Rattus norvegicus, UniProt Q923Y9, A193I); assay: cAMP agonist activity assay, rTAAR1; format: cell-based; conditions: for decrease in potency versus wild type: rTAAR1(A5.42I)
Sequence of rTAAR1(A5.42I) (Q923Y9 whole entry A193I): as the sequence (Q923Y9 whole entry M268T) above, with A193I, T268M counted along it
Method in brief: as §1

[11] = biological target: rTAAR1(A5.42T) (Rattus norvegicus, UniProt Q923Y9, A193T); assay: cAMP agonist activity assay, rTAAR1; format: cell-based
Sequence of rTAAR1(A5.42T) (Q923Y9 whole entry A193T): as the sequence (Q923Y9 whole entry M268T) above, with A193T, T268M counted along it
Method in brief: as §1

[12] = biological target: mTAAR1(Y4.56F) (Mus musculus, UniProt Q923Y8, Y153F); assay: cAMP agonist activity assay, mTAAR1; format: cell-based; conditions: for increase in potency versus wild type: mTAAR1(Y4.56F)
Sequence of mTAAR1(Y4.56F) (Q923Y8 whole entry Y153F): as the sequence (Q923Y8 whole entry) above, with Y153F counted along it
Method in brief: as §1

[13] = biological target: T1, mTAAR1 (wild type mouse TAAR1); conditions: wild type receptors; cited from earlier work
[14] = biological target: rTAAR1(F4.56Y) (Rattus norvegicus, UniProt Q923Y9, F153Y); assay: cAMP agonist activity assay, rTAAR1; format: cell-based
Sequence of rTAAR1(F4.56Y) (Q923Y9 whole entry F153Y): as the sequence (Q923Y9 whole entry M268T) above, with F153Y, T268M counted along it
Method in brief: as §1

Sequence of rTAAR1 (wild type rat TAAR1) (Q923Y9 whole entry): as the sequence (Q923Y9 whole entry M268T) above, with T268M counted along it

For NCCc1ccc(Oc2ccc(O)cc2)c(I)c1 [Compound 1, 3-Iodothyronamine], which EC50 ([1]; read-out: EC50 ± SEM, wild type rTAAR1, HEK293 cells, cAMP) is on record?
The EC50 was 33 ± 3 nM.

And the “Emax ± SEM” value ([1]; wild type rTAAR1, Emax = 100 % is the activity of 1 at 10 mM (so in the source))?
The value was 100± 0%.

What about the “rTAAR1 selectivity: fold more potent for rTAAR1 compared to mTAAR1” value ([1]; wild type receptors) of the same compound?
The value was ~ 10 fold and 7–10 fold.

And the EC50 ([2]; read-out: EC50 ± SEM, wild type mTAAR1, HEK293 cells, cAMP)?
Its EC50 is 314 ± 43 nM.

What about the “improvement of potency at mTAAR1 on eliminating the β-phenyl ring of 2, 5 and 7” value ([2]; wild type mTAAR1) of the same compound?
Its value is 24- to 32 fold.

What about the “Emax ± SEM” value ([2]; wild type mTAAR1, Emax = 100 % is the activity of 1 at 10 mM (so in the source)) of the same compound?
The value was 100 ± 0%.

What about the EC50 ([3]; read-out: EC50 ± SEM) of the same compound?
The EC50 was 129 ± 43 nM.

What about the “Emax ± SEM” value ([3]; relative to 1) of the same compound?
The value was 100 ±0%.

What about the EC50 ([4]; read-out: EC50 ± SEM) of the same compound?
Its EC50 is 135 nM.

And the “Emax ± SEM” value ([4]; relative to 1)?
The value was 100%.

What about the EC50 ([5]; read-out: EC50 ± SEM) of the same compound?
The EC50 was 90 nM.

What about the “Emax ± SEM” value ([5]; relative to 1) of the same compound?
The value was 100%.

And the EC50 ([6]; read-out: EC50 ± SEM)?
The EC50 was 1420 ± 592 nM.

What about the “Emax ± SEM” value ([6]; relative to 1) of the same compound?
Its value is 100 ± 0%.

And the EC50 ([7]; read-out: EC50 ± SEM)?
The EC50 was 251 ± 43 nM.

And the “Emax ± SEM” value ([7]; relative to 1)?
The value was 100 ± 0%.

What about the EC50 ([8]; read-out: EC50 ± SEM) of the same compound?
The EC50 was 208 ± 60 nM.

And the “Emax ± SEM” value ([8]; relative to 1)?
The value was 100 ± 0%.

What about the “decrease in potency versus wild type” value [9] of the same compound?
Its value is 2 fold.

What about the “Emax ± SEM” value ([9]; rTAAR1 A5.42L (Table 3a), relative to 1) of the same compound?
Its value is 100 ± 0%.

What about the EC50 ([9]; read-out: EC50 ± SEM, rTAAR1 A5.42L (Table 3a)) of the same compound?
The EC50 was 58 ± 16 nM.

What about the “decrease in potency versus wild type” value [10] of the same compound?
The value was 3 fold.

And the “Emax ± SEM” value ([10]; rTAAR1 A5.42I (Table 3a), relative to 1)?
Its value is 100 ± 0%.

What about the EC50 ([10]; read-out: EC50 ± SEM, rTAAR1 A5.42I (Table 3a)) of the same compound?
The EC50 was 108 ± 14 nM.

And the “fold less potent versus wild type” value ([11]; rTAAR1(A5.42T))?
The value was 3 fold.

And the “Emax ± SEM” value ([11]; rTAAR1 A5.42T, relative to 1)?
Its value is 100 ± 0%.

What about the EC50 ([11]; read-out: EC50 ± SEM, rTAAR1 A5.42T) of the same compound?
The EC50 was 88 ± 13 nM.

And the “increase in potency versus wild type” value [12]?
The value was 5 fold.

And the “fold less potent for mTAAR1 compared to rTAAR1” value [13]?
Its value is 7 to 10 fold.

Which EC50 [1] does the source give for NCCc1ccc(O)cc1 [Tyramine, tyramine] here?
Its EC50 is 65 ± 1 nM.

What about the Emax ([1]; read-out: Emax ± SEM) of the same compound?
The Emax was 119 ± 7%.

What about the EC50 [2] of the same compound?
Its EC50 is 271 ± 52 nM.

What about the Emax ([2]; read-out: Emax ± SEM) of the same compound?
The Emax was 110 ± 2%.

And the EC50 [9]?
Its EC50 is about 2000 nM.

And the “decrease in potency versus wild type” value [9]?
Its value is 31 fold.

What about the Emax ([9]; read-out: Emax ± SEM) of the same compound?
The Emax was 102 ± 18%.

And the EC50 [10]?
The EC50 was over 10000 nM.

And the “decrease in potency versus wild type” value [10]?
Its value is 154 fold.

And the Emax ([10]; read-out: Emax ± SEM)?
Its Emax is 49 ± 7%.

And the EC50 [11]?
The EC50 was over 10000 nM.

What about the “fold less potent versus wild type” value ([11]; rTAAR1(A5.42T)) of the same compound?
The value was 154 fold.

What about the “less efficacious than wild type” value ([11]; rTAAR1(A5.42T)) of the same compound?
Its value is 50%.

What about the Emax ([11]; read-out: Emax ± SEM) of the same compound?
Its Emax is 69 ± 5%.

What about the EC50 [14] of the same compound?
Its EC50 is 54 ± 11 nM.

And the Emax ([14]; read-out: Emax ± SEM)?
The Emax was 108 ± 6%.

What about the EC50 [12] of the same compound?
Its EC50 is 40 ± 13 nM.

And the “increase in potency versus wild type” value [12]?
Its value is 7 fold.

What about the Emax ([12]; read-out: Emax ± SEM) of the same compound?
The Emax was 118 ± 8%.

And the “fold less potent for mTAAR1 compared to rTAAR1” value [13]?
The value was 7 to 10 fold.
